MEKK2mut PB1 HTS = signal of MEK5 binding to mutant human MEKK2 PB1 domain; bead flow cytometry, Alexa488-MEK5 binding to MEKK2 mutant; percent response, % at 10 µM; 290,000 compounds, 0.35% hits; AID 1530; in the data active = percent response above about 24%, passing the limit was not always enough
MEKK3 PB1 HTS = MEKK3-MEK5 PB1 interaction, increase or decrease | AID 1529 | 290,000 compounds, 1.4% hits | Q99759 | binding response (% of control), % at 10 µM | bead-based flow cytometry, Alexa488-MEK5 binding to MEKK3; actives lie on both sides; 0 = blocked by unlabeled MEK5, 100 = vehicle;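 active = binding response more than 3 SD above or below the average of its plate-row segment, actives on both sides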;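 also: Alexa488 bead fluorescence after subtracting the streptavidin-only scavenger bead signal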
Target sequence (Q99759 whole entry, looked up): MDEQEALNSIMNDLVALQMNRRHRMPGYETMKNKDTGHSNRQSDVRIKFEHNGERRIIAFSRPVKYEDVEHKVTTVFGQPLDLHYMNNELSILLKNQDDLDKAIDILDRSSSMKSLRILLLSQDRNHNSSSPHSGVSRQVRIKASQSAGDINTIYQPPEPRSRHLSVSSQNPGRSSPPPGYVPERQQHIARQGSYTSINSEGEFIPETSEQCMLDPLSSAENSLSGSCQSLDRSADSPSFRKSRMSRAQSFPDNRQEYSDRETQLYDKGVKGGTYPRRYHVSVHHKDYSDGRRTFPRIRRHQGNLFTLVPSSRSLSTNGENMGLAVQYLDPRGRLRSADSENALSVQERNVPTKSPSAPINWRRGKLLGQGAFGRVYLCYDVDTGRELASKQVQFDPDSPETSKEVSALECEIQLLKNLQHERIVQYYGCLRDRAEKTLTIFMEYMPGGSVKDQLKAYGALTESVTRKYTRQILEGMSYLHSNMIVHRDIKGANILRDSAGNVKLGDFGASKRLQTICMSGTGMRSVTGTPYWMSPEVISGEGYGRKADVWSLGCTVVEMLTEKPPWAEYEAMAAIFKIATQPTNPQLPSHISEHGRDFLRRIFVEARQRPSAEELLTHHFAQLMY
Arr AP2 block = inhibitors of human beta-arrestin and AP2 interaction | inhibition, % at 10 µM | FITC-arrestin peptide / GST-AP2 beads, flow cytometry; AP2 beta2 appendage carries R879A mutation | AID 504490 | 340,000 compounds, 0.31% hits;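 active = inhibition above a set limit, near 3 SD of compounds lacking own fluorescence, cut at about 54% in these data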
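System: GST-AP2 R879A glutathione beads; medium: PBS, Tween 20 0.05%, BSA 0.1%; reagent: fluorescein-tagged arrestin peptide at 50 nM final; schedule: pre-incubation 12 min, peptide binding 1 h, room temperature; detection: flow cytometry, FL1 (488/535 nm); read-out: inhibition as reduced fluorescein signal on beads, percent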
MEKK2 WT-MEK5 = raises or lowers MEK5 binding to wildtype human MEKK2 PB1 domain; bead flow cytometry, Alexa488-MEK5 binding to MEKK2 WT; actives lie on both sides; Q9Y2U5; 290,000 compounds, 1.1% hits; binding response (% of control), % at 10 µM; in the data active = binding response below about 67% or above about 130%
MEKK2wt confirm = raises or lowers MEK5 binding to wildtype human MEKK2, retest | shares compounds with MEKK3 PB1 HTS | bead flow cytometry, Alexa488-MEK5 binding to MEKK2 WT; actives lie on both sides | binding response (% of control), % at 10 µM | 5,900 compounds, 2.4% hits; in the data active = binding response below about 16% or above about 210%; inactive = in between
MEKK2mut confirm = signal of MEK5 binding to mutant human MEKK2, retest | shares compounds with MEKK3 PB1 HTS | bead flow cytometry, Alexa488-MEK5 binding to MEKK2 mutant | 5,900 compounds, 2% hits | percent response, % at 10 µM; in the data active = percent response mostly above about 71%, no sharp cut-off; inactive = mostly below about 38%;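 also: higher means compound restores mutant binding toward wildtype level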
MEKK3-MEK5 inh = MEKK3-MEK5 PB1 inhibition, single concentration confirmation | shares compounds with MEKK3 PB1 HTS | binding response (% of control), % at 10 µM | bead flow cytometry, Alexa488-MEK5 binding to MEKK3; stronger effect = lower value | 5,900 compounds, 1.8% hits;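 active = binding response below 72% of control, or above a set upper limit, though filed actives all read lower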
Each line names hits and unclear results; the compound was inactive in the other large screens (follow-up assays come after a bar, where shown); ! = a repeat was not active; [ ] = another dose, or the depositor's remark. This is a sample that favours compounds with a hit; in the whole collection about 2.3% have one here.

COc1cccc(C(=O)NC(=S)Nc2ccc(Cl)cc2C(=O)O)c1	MEKK3 PB1 HTS 131 | MEKK2wt confirm inactive | MEKK2mut confirm inactive | MEKK3-MEK5 inh inactive
CS(=O)(=O)N(Cc1ccccc1)c1ccc(C(=O)NCC2CCCO2)cc1 (stereo not given)	MEKK3 PB1 HTS 123.0 | MEKK2wt confirm inactive | MEKK2mut confirm inactive | MEKK3-MEK5 inh inactive
O=C1S/C(=C\c2ccc(O)c([N+](=O)[O-])c2)C(=O)N1c1ccccc1Cl	MEKK3 PB1 HTS 74[inhibitor] | MEKK2wt confirm inactive | MEKK2mut confirm inactive | MEKK3-MEK5 inh inactive
COc1cccc(C(=O)NC(=S)Nc2ccc(N3CCCC3)cc2)c1	none
O=C(C1=C[C@H](c2ccc(C(F)(F)F)cc2)C[C@H](OCCCCO)O1)N1CCOCC1	MEKK3 PB1 HTS 82.0[inhibitor] | MEKK2wt confirm inactive | MEKK2mut confirm inactive | MEKK3-MEK5 inh inactive
CC[C@H](C)[C@@H](CN[C@H](C)CNC)NCCC(c1ccccc1)c1ccccc1	MEKK2 WT-MEK5 138.0 | MEKK2wt confirm inactive | MEKK2mut confirm inactive | MEKK3-MEK5 inh inactive
CCN(CC)CCNC(=S)NC(=O)c1cn(-c2ccccc2)nc1-c1ccc(OC)cc1	MEKK2 WT-MEK5 148 | MEKK2wt confirm inactive | MEKK2mut confirm inactive | MEKK3-MEK5 inh inactive
Cc1ccc(CN2C(=O)CCC2C(=O)NC2CCCC2)cc1 (stereo not given)	none
COc1ccc2nc(C)cc(N3CCN(c4ccccc4)CC3)c2c1	none
O=C(CSc1nc(-c2ccccc2)c(-c2ccccc2)[nH]1)Nc1ccc2c(c1)OCO2	MEKK3 PB1 HTS 146.0 | MEKK2wt confirm inactive | MEKK2mut confirm inactive | MEKK3-MEK5 inh inactive
COc1ccc(/C(C)=N/NC(=O)CN(c2ccc(OC)cc2)S(=O)(=O)c2ccccc2)cc1	none
CCNC(=O)C12CCC(C)(C(=O)O1)C2(C)C (stereo not given)	none
COC(=O)c1c(-c2cccnc2)csc1NC(=O)c1ccc2c(c1)OCO2	none
OC1(c2cccc(C(F)(F)F)c2)CCN(CCN2CCCCC2)CC1	MEKK2 WT-MEK5 140.0 | MEKK2wt confirm inactive | MEKK2mut confirm inactive | MEKK3-MEK5 inh inactive
COc1ccc(N2CCN(S(=O)(=O)CCNC(=O)C3CCCCC3)CC2)cc1	none
Cn1cc(CN(CCCN2CCOCC2)C(=S)Nc2cccc(Cl)c2)c2ccccc21	none
S=c1nc(-c2ccccc2Br)[nH][nH]1	MEKK3 PB1 HTS 1.0[inhibitor], MEKK2 WT-MEK5 -2.0[inhibitor] | MEKK2wt confirm inactive | MEKK2mut confirm inactive | MEKK3-MEK5 inh inactive
O=C(CCc1[nH]c2ccccc2c1Sc1ccccc1)NCCO	MEKK3 PB1 HTS 67[inhibitor] | MEKK2wt confirm inactive | MEKK2mut confirm inactive | MEKK3-MEK5 inh inactive
COc1cccc(NC(=O)N2CCCC2C(=O)NCc2ccccc2F)c1 (stereo not given)	none
CC1(C)Cc2cccc(OCC(O)CN3CCN(c4ccccn4)CC3)c2O1 (stereo not given)	MEKK3 PB1 HTS 127 | MEKK2wt confirm inactive | MEKK2mut confirm inactive | MEKK3-MEK5 inh inactive
C[C@@H](C(=O)NCc1ccccn1)[C@@H]1C[C@@]1(C)[C@@H](NC(=O)OCc1ccccc1)c1ccccc1	none
CCC[C@H](CN[C@@H](CNC)[C@H](C)O)NCCc1ccc(OC)cc1	none
N#Cc1c(-c2ccc3c(c2)OCO3)csc1N	MEKK3 PB1 HTS 123.0 | MEKK2wt confirm inactive | MEKK2mut confirm inactive | MEKK3-MEK5 inh inactive
CCC(C)NC(=O)C1CCN(c2nc(OC)nc(OC)n2)CC1 (stereo not given)	MEKK3 PB1 HTS 0.0[inhibitor], MEKK2 WT-MEK5 -1.0[inhibitor] | MEKK2wt confirm 230 | MEKK2mut confirm 76 | MEKK3-MEK5 inh inactive
O=Cc1ccc(OCC(=O)Nc2ccccc2C(F)(F)F)cc1	none
CCOC(=O)Cn1nc2sc3ccccc3n2c(=O)c1=O	none
Cc1ccc(CN2CCNC(=O)C2CC(=O)N2CCN(c3ncccn3)CC2)o1 (stereo not given)	none
COc1ccc(OC)c(Nc2nc(NCc3ccco3)c3ccccc3n2)c1	MEKK2mut PB1 HTS 24, MEKK2 WT-MEK5 206 | MEKK2wt confirm inactive | MEKK2mut confirm inactive | MEKK3-MEK5 inh inactive
CCc1ccc(C(=O)N/N=C/c2cccc3ccccc23)nc1	none
Cc1c(C)[n+](=O)c(-c2ccc(Br)cc2)c(C)n1[O-]	MEKK3 PB1 HTS 50[inhibitor], MEKK2 WT-MEK5 47[inhibitor] | MEKK2wt confirm inactive | MEKK2mut confirm inactive | MEKK3-MEK5 inh inactive
C[C@H](CO)N1C[C@H](C)[C@@H](CN(C)S(=O)(=O)c2ccccc2)Oc2c(NC(=O)CCC(F)(F)F)cccc2C1=O	none (no result: MEKK2mut PB1 HTS, MEKK3 PB1 HTS, MEKK2 WT-MEK5)
COc1ccc(N2CC(C)Cn3c2nc2c3c(=O)n(Cc3ccccc3)c(=O)n2C)c(OC)c1 (stereo not given)	MEKK3 PB1 HTS 73.0[inhibitor] | MEKK2wt confirm inactive | MEKK2mut confirm inactive | MEKK3-MEK5 inh inactive
COc1ccc(OCc2cccc(C(=O)Nc3ccc(CN4CCCCC4)cc3)c2)cc1	none
COC(=O)c1cc(NC(=O)c2cc(C(C)(C)C)nn2Cc2ccc(F)cc2)ccc1N1CCOCC1	MEKK3 PB1 HTS 133.0 | MEKK2wt confirm inactive | MEKK2mut confirm inactive | MEKK3-MEK5 inh inactive
Cc1cc(C)cc(NC(=O)C2(c3cccs3)CCOCC2)c1	MEKK3 PB1 HTS 136.0 | MEKK2wt confirm inactive | MEKK2mut confirm inactive | MEKK3-MEK5 inh inactive
NC(N)=NC(=S)Nc1ccc(Cl)cc1	none
COc1cc(C(C(=O)NC2CCCC2)N(CCO)C(=O)Cn2nnc(-c3ccc(C)o3)n2)ccc1O (stereo not given)	none
COc1ccc2c(=O)cc(-c3cccnc3)oc2c1OC	none
O=C(C[n+]1cccc2ccccc21)c1ccc(Br)cc1	MEKK2mut PB1 HTS 234, MEKK3 PB1 HTS 24[inhibitor] (no result: MEKK2 WT-MEK5) | MEKK2wt confirm inactive | MEKK2mut confirm inactive | MEKK3-MEK5 inh inactive
Cc1ccnc(NC(c2ccncc2)c2c(C)[nH]c3ccccc23)c1 (stereo not given)	none
O=C(Cc1ccc2cccnc2c1)c1ccc(O)cc1O	MEKK3 PB1 HTS 2.0[inhibitor], MEKK2 WT-MEK5 -1.0[inhibitor] | MEKK2wt confirm inactive | MEKK2mut confirm inactive | MEKK3-MEK5 inh inactive
Cc1cccc(N(CC(=O)NC(C)(C)C)C(=O)CCC(=O)Nc2nccs2)c1	none
COc1ccc(CNC(=O)c2ccccc2SCC(=O)NCc2ccco2)cc1	none (no result: MEKK2mut PB1 HTS, MEKK3 PB1 HTS, MEKK2 WT-MEK5)
c1ccc(CN2CCN(c3nc(NCc4ccco4)c4ccccc4n3)CC2)cc1	MEKK2 WT-MEK5 168 | MEKK2wt confirm inactive | MEKK2mut confirm inactive | MEKK3-MEK5 inh inactive
Cc1nnc(SCc2ccc(CSc3nnc(C)c(=O)[nH]3)cc2)[nH]c1=O	none
CCCC(=O)C1=C(O)C(C(=O)OC)C(C)(C)CC1=NCc1ccccc1 (stereo not given)	none
Cc1cc2ccccc2n1CCNC(=O)c1cccs1	MEKK3 PB1 HTS 34.0[inhibitor], MEKK2 WT-MEK5 9.0[inhibitor] | MEKK2wt confirm inactive | MEKK2mut confirm inactive | MEKK3-MEK5 inh 70.0
CC(=O)OCC1OC(n2c(-c3ccc(Cl)cc3)ccc(C#N)c2=S)C(OC(C)=O)C(OC(C)=O)C1OC(C)=O (stereo not given)	none (no result: MEKK2mut PB1 HTS, MEKK3 PB1 HTS, MEKK2 WT-MEK5)
